The RNAGym collection of RNA variant scans (doi:10.1126/science.aae0568)
Fewer inactive variants are shown than the library holds.

B1: tRNA (parent)
chain: GUUCCGUUGGCGUAAUGGUAACGCGUCUCCCUCCUAAGGAGAAGACUGCGGGUUCGAGUCCCGUACGGAACG

Variants of: B1
Assay: yeast fitness relative to wild type (ratio to wild type); higher = fitter; tRNA-Arg(CCU), competitive growth, 37 C, YPD
In short: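 Variants of the tRNA-Arg(CCU) gene, chemically synthesised with a 3% per-site mutation rate at 69 sites, were placed at the native genomic locus in Saccharomyces cerevisiae. The pooled strains were competed in YPD at 37°C for 24 hours in six parallel replicates. Gene amplicons from the start population and from each end population were read by 100-nucleotide paired-end sequencing. Darwinian fitness relative to wild type came from changes in genotype frequencies; genotypes needed ≥ 100 starting reads, and estimates < 0.5 were set to 0.5.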

Row | Variant | yeast fitness
1 | GUUCCGUUGGCGUAAUGGUAACGCGUCUCCCUCCUAAGGGGAAGUCUGCGGGUUCAAGUCCCGUACGGAACG [A40G A45U G56A] | 0.601
2 | GUUCCGUUGGCGUAAUGGUAACGCGUCUCCCUCCUAAGGCGAAGUCUGCGGGUUCGAGUCCCGUACGGAACG [A40C A45U] | 0.98
3 | GUUCCGUUGGCGUAAUGGUAACGCGUCUCCCUCCUAAGGCGAAGGCUGCGGGUUCGAGUCCCGUACGGAACG [A40C A45G] | 1
4 | GUUCCGUUGGCGUAAUGGUAACGCGUCUCCCUCCUAAGGCGAAGACUGCGGGUUCGAGUCCCAUACGGAACG [A40C G63A] | 0.815
5 | GUUCCGUUGGCGUAAUGGUAACGCGUCUCCCUCCUAAGGGGAUGACUGCGGGUUGGAGUCCCGUACGGAACG [A40G A43U C55G] | 0.535
6 | GUUCCGUUGGCGUAAUGGUAACGCGUCUCCCUCCUAAGGCGAAGAUUGCGGCUUCGAGUCCCGUACGGAACG [A40C C46U G52C] | ≤ 0.5
7 | GUUCCGUUGGCGUAAUGGUAACGCGUCUCCCUCCUAAGGCGAAGACUGCGGGUUCGGGUCCCGUACGGACCG [A40C A57G A70C] | 0.55
8 | GUUCCGUUGGCGUAAUGGUAACGCGUCUCCCUCCUAAGGCGAAGACUGCGGGUUCAACUCCCGUACGGAACG [A40C G56A G58C] | 0.598
9 | GUUCCGUUGGCGUAAUGGUAACGCGUCUCCCUCCUAAGGCGAAGACUGAGCGUUCGAGACCCGUACGGAACG [A40C C49A G51C U59A] | ≤ 0.5
10 | GUUCCGUUGGCGUAAUGGUAACGCGUCUCCCUCCUAAGGCGAAGACUGCGGGUUCGAGUGCGGUACGGAACG [A40C C60G C62G] | ≤ 0.5
11 | GUUCCGUUGGCGUAAUGGUAACGCGUCUCCCUCCUAAGGCGAAGACUACGGGUUCGAGUCCCGUACGGAACG [A40C G48A] | 1.02
12 | GUUCCGUUGGCGUAAUGGUAACGCGUCUCCCUCCUAAGGCGAAGACUGCGGGUUCGGGUCCCGUACGGAACG [A40C A57G] | 0.813
13 | GUUCCGUUGGCGUAAUGGUAACGCGUCUCCCUCCUAAGGCGAAGACUGCGGGUCCGAGUCCCGUACGGAACG [A40C U54C] | 0.963
14 | GUUCCGUUGGCGUAAUGGUAACGCGUCUCCCUCCUAAGGGGAAGACUGCGGGUUCGAGUCCCGUACGGCACG [A40G A69C] | 0.861
15 | GUUCCGUUGGCGUAAUGGUAACGCGUCUCCCUCCUAAGGGGAAGACUGCGGGUUCGGGUCCCGUACGGAACG [A40G A57G] | 0.969
16 | GUUCCGUUGGCGUAAUGGUAACGCGUCUCCCUCCUAAGGCGAAGACUGCGGGUUCGAGUCCGAUACGGAACG [A40C C62G G63A] | ≤ 0.5
17 | GUUCCGUUGGCGUAAUGGUAACGCGUCUCCCUCCUAAGGCGAAGACUGCCGGUUCGAGUCCCGUACGGAACG [A40C G50C] | 0.644
18 | GUUCCGUUGGCGUAAUGGUAACGCGUCUCCCUCCUAAGGGGAAGACUGCGGGUUCGCGUCCUGUACGGAACG [A40G A57C C62U] | ≤ 0.5
19 | GUUCCGUUGGCGUAAUGGUAACGCGUCUCCCUCCUAAGGGGCAGACUGCGGGUUCGAGUCCCGUACGGAACG [A40G A42C] | 0.757

Row | Variant | yeast fitness
20 | GUUCCGUUGGCGUAAUGGUAACGCGUCUCCCUCCUAAGGGGUAGACUGCGGGUUCGAGUCCCGUACGGAACG [A40G A42U] | 0.71
21 | GUUCCGUUGGCGUAAUGGUAACGCGUCUCCCUCCUAAGGCGAAGACUGCGGGUUCGAGUCACGUAAGGAACG [A40C C61A C66A] | ≤ 0.5
22 | GUUCCGUUGGCGUAAUGGUAACGCGUCUCCCUCCUAAGGCGAAGACUGCGGGUUCGAGUCCCGUACCGAACG [A40C G67C] | 0.907
23 | GUUCCGUUGGCGUAAUGGUAACGCGUCUCCCUCCUAAGGCGAAGACUGCGGGUUCGAGUCCCGUACUGAACG [A40C G67U] | 0.815
24 | GUUCCGUUGGCGUAAUGGUAACGCGUCUCCCUCCUAAGGCGAAGACUGCGGGUUCGAGUCCCGUAAGGAACG [A40C C66A] | 0.755
25 | GUUCCGUUGGCGUAAUGGUAACGCGUCUCCCUCCUAAGGCGAAGACUGCGGGUUCGAGUCCCGUAGGGAACG [A40C C66G] | 0.669
26 | GUUCCGUUGGCGUAAUGGUAACGCGUCUCCCUCCUAAGGCGAAGACUGCGGGUUGGAGUCCCGUACGGAACG [A40C C55G] | 0.527
27 | GUUCCGUUGGCGUAAUGGUAACGCGUCUCCCUCCUAAGGCGAAGACUGCGGGUUUGAGUCCCGUACGGAACG [A40C C55U] | 0.929
28 | GUUCCGUUGGCGUAAUGGUAACGCGUCUCCCUCCUAAGGCGAAGAAUGCGGGUUCGAGUCGCGUACGGGACG [A40C C46A C61G A69G] | ≤ 0.5
29 | GUUCCGUUGGCGUAAUGGUAACGCGUCUCCCUCCUAAGGGGAAGUCUGCGGGUUCGAGUCCCGUACGGAACG [A40G A45U] | 0.786
30 | GUUCCGUUGGCGUAAUGGUAACGCGUCUCCCUCCUAAGGGGAAGGCUGCGGGUUCGAGUCCCGUACGGAACG [A40G A45G] | 0.849
31 | GUUCCGUUGGCGUAAUGGUAACGCGUCUCCCUCCUAAGGGGUAGACUGAGGGUUCGAGUCCCGUACGGAACG [A40G A42U C49A] | ≤ 0.5
32 | GUUCCGUUGGCGUAAUGGUAACGCGUCUCCCUCCUAAGGCGAAGACUGUGGGUUCGAGUCCCGUACGGAACG [A40C C49U] | 0.892
33 | GUUCCGUUGGCGUAAUGGUAACGCGUCUCCCUCCUAAGGCGAAGACUGCGGGUUCGAGUCCCGUACGGCACG [A40C A69C] | 0.765
34 | GUUCCGUUGGCGUAAUGGUAACGCGUCUCCCUCCUAAGGCGAAGACUGCGGGUUCGAGUCCCGUACGGUACG [A40C A69U] | 0.843
35 | GUUCCGUUGGCGUAAUGGUAACGCGUCUCCCUCCUAAGGGGAAGCCUGGGGGUUCGAGUCCCGUACCGUACG [A40G A45C C49G G67C A69U] | ≤ 0.5
36 | GUUCCGUUGGCGUAAUGGUAACGCGUCUCCCUCCUAAGGCGAAGACUGCGGGUUCGUGUCUCGUACGGAACG [A40C A57U C61U] | ≤ 0.5
37 | GUUCCGUUGGCGUAAUGGUAACGCGUCUCCCUCCUAAGGCGAAGACUGCGGGUUCGAGUCCCGUUCGGAACG [A40C A65U] | 0.817
